Test results taken from ChEMBL document CHEMBL1139384, “First Cdc7 kinase inhibitors: pyrrolopyridinones as potent and orally active antitumor agents. 2. Lead discovery” (J Med Chem, 2009).

Experiments:
[1] = target: Cyclin-dependent kinase 9 (Homo sapiens, UniProt P50750); assay: Inhibition of CDK9
[2] = target: Cell division cycle 7-related protein kinase (Homo sapiens, UniProt O00311); assay: Inhibition of human Cdc7 assessed as inhibition of rate of phosphorylation of Mcm2 protein
A2780 [3] = assay: Antiproliferative activity against human A2780 cells after 72 hrs by luciferase based assay; assay type: functional, cell-based
Hepatocyte = assay: Metabolic stability in rat hepatocytes assessed as intrinsic clearance at 1 uM; assay type: cell-based; conditions: Liver
HT-29 = assay: Antiproliferative activity against human HT-29 cells after 72 hrs by luciferase based assay; assay type: functional, cell-based; conditions: HT-29, 72 h
In short: (§1)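 Cells seeded at 2500–5000/well in complete medium (RPMI1640, McCoy's or DMEM with 10% FCS, by line); compound added after 24 h, 72 h at 37 °C, 5% CO2.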

[4] = Antiproliferative activity against human SW403 cells after 72 hrs by luciferase based assay; assay type: functional, cell-based; conditions: SW-403, 72 h; in short: as §1
[5] = Apparent permeability by PAMPA method; assay type: ADME; conditions: read-out: permeability
OPM-2 = assay: Antiproliferative activity against human OPM2 cells after 72 hrs by luciferase based assay; assay type: functional, cell-based; conditions: OPM-2, 72 h; in short: as §1
MCF7 = assay: Antiproliferative activity against human MCF7 cells after 72 hrs by luciferase based assay; assay type: functional, cell-based; conditions: MCF7, 72 h
NHDF = assay: Antiproliferative activity against human NHDF cells after 72 hrs by luciferase based assay; assay type: cell-based
A2780 [6] = assay: Antitumor activity against human A2780 cells xenografted in CDI nu/nu mouse assessed as tumor growth inhibition at 60 mg/kg, po administered for 10 days; assay type: functional; conditions: A2780, 240 h, read-out: TGI
SW48 = assay: Antiproliferative activity against human SW48 cells after 72 hrs by luciferase based assay; assay type: functional, cell-based; conditions: SW48, 72 h; in short: as §1
[7] = Antiproliferative activity against human NCI-H929 cells after 72 hrs by luciferase based assay; assay type: functional, cell-based; conditions: NCI-H929, 72 h; in short: as §1
COLO 205 = assay: Antiproliferative activity against human COLO205 cells after 72 hrs by luciferase based assay; assay type: functional, cell-based; conditions: COLO 205, 72 h
L-363 = assay: Antiproliferative activity against human L363 cells after 72 hrs by luciferase based assay; assay type: functional, cell-based; conditions: L-363, 72 h; in short: as §1
Rattus norvegicus = assay: Antitumor activity against DMBA-induced mammary carcinoma in CD OFA rat assessed as duration of tumor stabilization maintenance at 20 mg/kg, po administered for 10 days; assay type: functional
In short: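 DMBA tumors induced in female CD OFA rats by single intragastric 20 mg DMBA in sesame oil; after about 50 days, rats with a mammary tumor of at least 1 cm given 20 mg/kg orally twice daily for 10 days in glucose solution, or vehicle; 10 per group; tumor volume by Vernier calipers.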

[8] = Antiproliferative activity against human […] cells after 72 hrs by luciferase based assay; assay type: functional, cell-based; in short: as §1

Cyclin-dependent kinase 9, sequence (P50750 whole entry): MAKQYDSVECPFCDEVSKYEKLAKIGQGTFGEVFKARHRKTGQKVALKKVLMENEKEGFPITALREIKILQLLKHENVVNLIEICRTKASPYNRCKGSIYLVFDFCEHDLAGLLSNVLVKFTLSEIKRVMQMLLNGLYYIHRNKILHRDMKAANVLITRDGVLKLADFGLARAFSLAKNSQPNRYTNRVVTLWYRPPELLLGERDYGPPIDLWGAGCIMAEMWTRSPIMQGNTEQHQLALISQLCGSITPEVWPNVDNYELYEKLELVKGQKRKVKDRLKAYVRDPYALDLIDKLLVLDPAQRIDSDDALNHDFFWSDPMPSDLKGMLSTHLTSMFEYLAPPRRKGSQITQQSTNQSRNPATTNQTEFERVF
Cell division cycle 7-related protein kinase, sequence (O00311 whole entry): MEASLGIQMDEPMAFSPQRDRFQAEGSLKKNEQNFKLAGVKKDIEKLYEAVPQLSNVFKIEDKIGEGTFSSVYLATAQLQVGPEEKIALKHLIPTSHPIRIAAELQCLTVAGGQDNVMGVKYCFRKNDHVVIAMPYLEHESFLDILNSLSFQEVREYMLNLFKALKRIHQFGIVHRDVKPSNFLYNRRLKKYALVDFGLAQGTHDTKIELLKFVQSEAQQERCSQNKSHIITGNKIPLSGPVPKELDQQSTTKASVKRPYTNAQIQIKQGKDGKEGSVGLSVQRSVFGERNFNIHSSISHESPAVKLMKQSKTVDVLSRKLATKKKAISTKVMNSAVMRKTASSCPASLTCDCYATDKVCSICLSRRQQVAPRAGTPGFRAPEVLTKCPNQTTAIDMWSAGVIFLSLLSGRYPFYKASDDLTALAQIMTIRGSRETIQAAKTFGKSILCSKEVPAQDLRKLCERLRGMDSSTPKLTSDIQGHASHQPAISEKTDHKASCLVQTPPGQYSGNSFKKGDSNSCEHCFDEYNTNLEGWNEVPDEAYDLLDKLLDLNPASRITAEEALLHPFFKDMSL

IC50 [2]	IC50 (A2780 [3]; Homo sapiens, A2780, 72 h)	SMILES	other results
1 nM	–	CC(C)C1CNC(=O)c2cc(-c3ccnc(N)n3)[nH]c21 (stereo in doubt; 87-2)	IC50 [1]: 73 nM; IC50 (A2780 [3]; a2780): 600 nM
5 nM	–	CCC1CNC(=O)c2cc(-c3ccnc(N)n3)[nH]c21 (stereo in doubt; 86)	–
5 nM	400 nM	CCC1CNC(=O)c2cc(-c3ccnc(N)n3)[nH]c21 (stereo in doubt; 86-2)	IC50 [1]: 17 nM
10 nM	500 nM	CC(C)C1CNC(=O)c2cc(-c3ccncc3)[nH]c21 (centres undefined)	–
6 nM	200 nM	CCC1(CC)CNC(=O)c2cc(-c3ccncc3)[nH]c21	–
13 nM	2400 nM	CC1Cc2[nH]c(-c3ccncc3)cc2C(=O)N1 (centres undefined)	–
2 nM	300 nM	CCC1CNC(=O)c2cc(-c3ccncc3)[nH]c21 (centres undefined)	–
12 nM	6000 nM	Nc1nccc(-c2cc3c([nH]2)C(CCCO)CNC3=O)n1 (centres undefined)	–
20 nM	4000 nM	O=C1NCC(c2ccccc2)c2[nH]c(-c3ccncc3)cc21 (centres undefined)	–
2 nM	600 nM	O=C1NCC(CCF)c2[nH]c(-c3ccncc3)cc21 (centres undefined)	–
5 nM	1000 nM	Nc1nccc(-c2cc3c([nH]2)[C@H](CCF)CNC3=O)n1	IC50 [1]: 96 nM
64 nM	1800 nM	CC1(C)Cc2[nH]c(-c3ccnc(N)n3)cc2C(=O)N1	–
10 nM	–	Nc1nccc(-c2cc3c([nH]2)C(CCC(F)(F)F)CNC3=O)n1 (stereo in doubt; 93)	IC50 (A2780 [3]; a2780): 500 nM
13 nM	–	CC(C)C1CNC(=O)c2cc(-c3ccnc(N)n3)[nH]c21 (stereo in doubt; 87-1)	IC50 [1]: 31 nM; IC50 (A2780 [3]; a2780): 1000 nM
6 nM	900 nM	CC(C)C1Cc2[nH]c(-c3ccncc3)cc2C(=O)N1 (centres undefined)	–
–	–	Nc1nccc(-c2cc3c([nH]2)C(CCC(F)(F)F)CNC3=O)n1 (stereo in doubt; 93-2)	CL (mL.min-1.kg-1) (Hepatocyte): 8.33
2 nM	–	Nc1nccc(-c2cc3c([nH]2)C(C2CCC2)CNC3=O)n1 (stereo in doubt; 88-2)	IC50 [1]: 96 nM; IC50 (A2780 [3]; a2780): 200 nM
11 nM	1100 nM	Nc1nccc(-c2cc3c([nH]2)CC(C2CC2)NC3=O)n1 (centres undefined)	–
24 nM	2000 nM	Nc1nccc(-c2cc3c([nH]2)C(CCCOCc2ccccc2)CNC3=O)n1 (centres undefined)	–
7 nM	400 nM	Nc1nccc(-c2cc3c([nH]2)C(CCOCc2ccccc2)CNC3=O)n1 (centres undefined)	–
6 nM	700 nM	CC1CNC(=O)c2cc(-c3ccnc(N)n3)[nH]c21 (centres undefined)	–

SMILES	IC50 [2]	IC50 (A2780 [3]; Homo sapiens, A2780, 72 h)	other results
O=C1NCCc2[nH]c(-c3ccncc3)cc21	–	1100 nM	IC50 (HT-29): 5000 nM; IC50 [4]: 1000 nM; Papp [5]: 1.84 ×10⁻⁶ cm/s; IC50 (OPM-2): 4500 nM; IC50 (MCF7): 1300 nM; IC50 (NHDF): 1600 nM; inhibition in vivo at 60 mg/kg (A2780 [6]): 50%; IC50 (SW48): 1200 nM; IC50 [7]: 1800 nM; IC50 (COLO 205): 1500 nM; IC50 (L-363): 1600 nM; Activity (Rattus norvegicus): 25 days; IC50 [8]: 1000 nM
